ChEMBL document CHEMBL1137356, “Tricyclic imidazoline derivatives as potent and selective adenosine A1 receptor antagonists” (J Med Chem, 2006)
Values after ≈ are worked out from the molar mass of the structure shown.

Columns and labels:
Adenosine receptor A1 [1] = molecular target: T1, Adenosine receptor A1 (Rattus norvegicus, UniProt P25099); assay: Intrinsic activity at adenosine A1 receptor assessed as blockade of CPA in isolated spontaneously beating rat atria; format: functional; conditions: read-out: pA2 (converted)
T1 sequence (P25099 whole entry): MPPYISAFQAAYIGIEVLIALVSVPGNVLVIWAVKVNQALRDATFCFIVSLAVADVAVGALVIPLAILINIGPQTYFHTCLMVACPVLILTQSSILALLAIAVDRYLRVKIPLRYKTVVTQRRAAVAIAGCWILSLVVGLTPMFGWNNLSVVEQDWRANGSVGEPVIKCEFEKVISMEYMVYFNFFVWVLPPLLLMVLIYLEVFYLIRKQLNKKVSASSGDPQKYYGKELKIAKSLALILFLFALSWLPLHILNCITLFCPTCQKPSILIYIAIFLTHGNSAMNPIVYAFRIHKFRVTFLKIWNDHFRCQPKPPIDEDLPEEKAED

Adenosine receptor A2a [2] = molecular target: Adenosine receptor A2a (Rattus norvegicus, UniProt P30543); assay: Displacement of [3H]ZM-241385 from adenosine A2A receptor in rat striatal membrane; format: cell membranes, Striatum
Outline: (§1)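 Rat brain membranes (cerebral cortex for A1, striatum for A2A) homogenized in 10 mM EDTA/10 mM Na-HEPES pH 7.4 with protease inhibitors, washed, stored at -80 °C. 40-70 µg protein incubated in triplicate with radioligand plus seven competitor concentrations in HEPES/EDTA buffer with 2 units/mL adenosine deaminase, 2.5 h, 21 °C. A1: [3H]DPCPX 2 nM, nonspecific with 10 µM NECA; A2A: [3H]ZM241385 0.5-1.2 nM, nonspecific with 10 µM XAC. GF/C filtration; single-site fit, Cheng-Prusoff Ki.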

Adenosine receptor A1 [3] = molecular target: T1, Adenosine receptor A1; assay: Displacement of [3H]DPCPX from adenosine A1 receptor in rat cerebral cortex; format: tissue-based; outline: as §1
Adenosine receptor A1 [4] = molecular target: T2, Adenosine receptor A1 (Homo sapiens, UniProt P30542); assay: Displacement of [125I]ABA from human adenosine A1 receptor
T2 sequence (P30542 whole entry): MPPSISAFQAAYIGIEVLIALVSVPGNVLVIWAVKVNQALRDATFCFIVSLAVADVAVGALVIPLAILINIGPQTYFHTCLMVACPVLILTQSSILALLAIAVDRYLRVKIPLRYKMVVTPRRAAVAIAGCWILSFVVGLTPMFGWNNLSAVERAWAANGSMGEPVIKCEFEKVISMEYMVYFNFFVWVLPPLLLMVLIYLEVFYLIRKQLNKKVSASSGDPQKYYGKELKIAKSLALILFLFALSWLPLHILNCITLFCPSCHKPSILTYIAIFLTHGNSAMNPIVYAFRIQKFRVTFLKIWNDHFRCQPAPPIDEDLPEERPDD

Adenosine receptor A2a [5] = molecular target: Adenosine receptor A2a (Homo sapiens, UniProt P29274); assay: Displacement of [125I]ZM-241385 from human adenosine A2A receptor
Adenosine receptor A2b = molecular target: T3, Adenosine receptor A2b (Homo sapiens, UniProt P29275); assay: Displacement of [125I]3-(4-aminobenzyl)-8-phenyloxyacetate-1-propyl-xanthine from human adenosine A2B receptor
T3 sequence (P29275 whole entry): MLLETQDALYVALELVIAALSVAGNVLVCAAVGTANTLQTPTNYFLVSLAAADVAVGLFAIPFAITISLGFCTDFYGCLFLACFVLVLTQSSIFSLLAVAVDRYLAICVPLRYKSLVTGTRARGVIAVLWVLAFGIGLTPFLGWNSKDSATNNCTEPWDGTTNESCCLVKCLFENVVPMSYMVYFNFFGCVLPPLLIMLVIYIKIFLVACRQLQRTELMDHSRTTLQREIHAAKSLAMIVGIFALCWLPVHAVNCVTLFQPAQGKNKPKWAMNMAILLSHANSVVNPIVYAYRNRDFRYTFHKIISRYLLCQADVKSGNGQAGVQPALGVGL

Adenosine receptor A3 = molecular target: T4, Adenosine receptor A3 (Homo sapiens, UniProt P0DMS8); assay: Displacement of [125I]ABA from human adenosine A3 receptor
T4 sequence (P0DMS8 whole entry): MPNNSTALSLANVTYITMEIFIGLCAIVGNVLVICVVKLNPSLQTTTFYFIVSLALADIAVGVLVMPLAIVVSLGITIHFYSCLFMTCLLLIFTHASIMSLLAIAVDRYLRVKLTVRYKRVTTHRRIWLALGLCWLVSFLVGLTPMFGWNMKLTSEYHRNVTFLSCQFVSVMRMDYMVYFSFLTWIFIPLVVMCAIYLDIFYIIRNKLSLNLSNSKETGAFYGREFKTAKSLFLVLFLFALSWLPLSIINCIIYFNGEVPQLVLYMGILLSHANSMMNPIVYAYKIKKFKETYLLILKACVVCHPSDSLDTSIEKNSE

[6] = molecular target: Adenosine receptor A2a (Rattus norvegicus) (UniProt P30543); assay: Displacement of [3H]ZM-241385 from adenosine A2A receptor in rat striatal membrane at 10 uM relative to control; format: cell membranes; conditions: Striatum
[7] = molecular target: Adenosine receptors; A1 & A2a (Homo sapiens) (UniProt P30542+P29274); assay: Selectivity for human adenosine A1 receptor over adenosine A2A receptor; format: protein assay
[8] = molecular target: Adenosine receptors; A1 & A2b (Homo sapiens) (UniProt P30542+P29275); assay: Selectivity for human adenosine A1 receptor over adenosine A2B receptor; format: protein assay
[9] = Aqueous solubility of the compound; format: physicochemical
Rattus norvegicus [10] = assay: Sodium excretion level in po dosed rat diuresis model; format: ADME, organism-based
Outline: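 Rats held in metabolic cages and dosed by gavage as 0.5% cmc suspension at several doses; urine collected for 4 h and sodium excretion (UNaV) measured.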

[11] = Oral bioavailability in rat at 1 mg/kg, iv and po; format: ADME, organism-based; conditions: in vivo
Outline: (§2)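 Rats given 1 mg/kg orally and intravenously to obtain pharmacokinetic parameters.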

[12] = Clearance in rat at 1 mg/kg, po; format: ADME, organism-based; set-up: dose 1 mg/kg, route oral; conditions: in vivo; outline: as §2
[13] = (§3) AUC(last) in rat at 1 mg/kg, po; format: ADME, organism-based, Plasma; set-up: time 0 - last, dose 1 mg/kg, route oral; conditions: plasma; outline: as §2
Rattus norvegicus [14] = assay: Volume of distribution in rat at 1 mg/kg, po; format: ADME, organism-based; set-up: dose 1 mg/kg, route oral; conditions: in vivo; outline: as §2
[15] = Half life in rat 1 mg/kg, po; format: ADME, organism-based; set-up: dose 1 mg/kg, route oral; conditions: in vivo; outline: as §2
Rattus norvegicus [16] = assay: as §3; format: ADME, organism-based, Plasma; set-up: time 0 - last, dose 1 mg/kg, route oral; conditions: in vivo; outline: as §2

Sequence of Adenosine receptor A2a (Homo sapiens, UniProt P29274) (P29274 whole entry): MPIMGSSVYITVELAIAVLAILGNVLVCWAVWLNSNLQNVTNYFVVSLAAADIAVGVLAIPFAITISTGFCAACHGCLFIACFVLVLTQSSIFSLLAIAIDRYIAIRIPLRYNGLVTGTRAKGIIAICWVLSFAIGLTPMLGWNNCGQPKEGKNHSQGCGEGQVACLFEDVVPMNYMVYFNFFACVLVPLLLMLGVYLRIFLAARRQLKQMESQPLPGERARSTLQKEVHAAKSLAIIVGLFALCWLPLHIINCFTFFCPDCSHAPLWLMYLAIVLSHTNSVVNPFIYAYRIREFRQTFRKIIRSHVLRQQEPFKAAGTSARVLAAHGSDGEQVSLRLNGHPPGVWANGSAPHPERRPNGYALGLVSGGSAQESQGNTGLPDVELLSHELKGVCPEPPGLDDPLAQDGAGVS
Sequence of Adenosine receptor A2a (Rattus norvegicus) (P30543 whole entry): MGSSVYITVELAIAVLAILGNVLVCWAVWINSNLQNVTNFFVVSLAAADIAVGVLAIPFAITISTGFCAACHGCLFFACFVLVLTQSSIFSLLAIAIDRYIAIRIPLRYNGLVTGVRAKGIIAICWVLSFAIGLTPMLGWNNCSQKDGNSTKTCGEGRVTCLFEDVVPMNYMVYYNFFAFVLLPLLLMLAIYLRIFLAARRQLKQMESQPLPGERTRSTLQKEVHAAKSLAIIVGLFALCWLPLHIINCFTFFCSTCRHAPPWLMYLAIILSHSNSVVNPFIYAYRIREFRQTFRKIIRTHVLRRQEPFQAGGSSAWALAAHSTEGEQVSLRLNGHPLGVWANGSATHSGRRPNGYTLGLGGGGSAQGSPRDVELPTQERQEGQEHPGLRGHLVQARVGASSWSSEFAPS
Sequence of Adenosine receptor A2a (Rattus norvegicus, UniProt P30543) (P30543 whole entry): as above
Sequence of Adenosine receptors; A1 & A2a (Homo sapiens) (P29274 whole entry, looked up, one chain of several): as the sequence (P29274 whole entry) above

## CCCN1C(=O)N2C[C@@H](CC)N=C2c2[nH]c(C34CCC(O)(CC3)CC4)nc21 [listing 1 of 2 here]
Adenosine receptor A1 [1]
  Kb: 1.32 nM
Adenosine receptor A2a [2]
  Ki: 2700 nM
Adenosine receptor A1 [3]
  Ki: 6 nM
Adenosine receptor A1 [4]
  Ki: 22 nM
Adenosine receptor A2a [5]
  Ki: 4400 nM
Adenosine receptor A2b
  Ki: 580 nM
Adenosine receptor A3
  Ki: > 10000 nM

## CCCN1C(=O)N2C[C@@H](C(C)C)N=C2c2[nH]c(C34CCC(CCC(=O)O)(CC3)CC4)nc21 [listing 1 of 2 here]
[6]
  Activity: 74%
[7]
  Ratio Ki: 400
[8]
  Ratio Ki: 69

## CCCN1C(=O)N2C[C@@H](C)N=C2c2[nH]c(C34CCC(O)(CC3)CC4)nc21
[6]
  Activity: 32%
Adenosine receptor A1 [4]
  Ki: 60 nM
Adenosine receptor A2b
  Ki: 2200 nM
[8]
  Ratio Ki: 37

## CCCN1C(=O)N2C[C@@H](Cc3ccccc3)N=C2c2[nH]c(C34CCC(O)(CC3)CC4)nc21
[6]
  Activity: 84%

## CCCN1C(=O)N2CC[C@@H](C)N=C2c2[nH]c(C34CCC(O)(CC3)CC4)nc21
Adenosine receptor A1 [3]
  Ki: > 250 nM

## CCCN1C(=O)N2C[C@@H](CC)N=C2c2[nH]c(C34CCC(O)(CC3)CC4)nc21.Cl
[9]
  solubility: 100 mg/mL
Rattus norvegicus [10]
  ED50: 0.01 mg/kg
[11]
  bioavailability: 84%
[12]
  CL/F: 18 mL/min/kg
[13]
  AUC(0-t): 800 ng·h/mL
Rattus norvegicus [14]
  Vdss: 4.1 L/kg
[15]
  half-life: 3.8 h

## CCCN1C(=O)N2C[C@@H](CC)N=C2c2[nH]c(C34CCC(C(=O)O)(CC3)CC4)nc21
[6]
  Activity: 48%

## CCCN1C(=O)N2C[C@H](C(C)CC)N=C2c2[nH]c(C34CCC(O)(CC3)CC4)nc21 (stereo partly specified)
[6]
  Activity: 91%
Adenosine receptor A1 [3]
  Ki: 14 nM

## CCCn1c(=O)c2nc(C34CCC(O)(CC3)CC4)[nH]c2n(CCC)c1=O
[7]
  Ratio Ki: 275
[8]
  Ratio Ki: 215

## CCCN1C(=O)N2CC[C@@H](CC)N=C2c2[nH]c(C34CCC(O)(CC3)CC4)nc21
Adenosine receptor A1 [3]
  Ki: > 250 nM

## CCCn1c(=O)c2[nH]c(C34CCC(CCC(=O)O)(CC3)CC4)nc2n(CCC)c1=O [TONAPOFYLLINE]
Adenosine receptor A1 [1]
  Kb: 0.158 nM
Adenosine receptor A1 [3]
  Ki: 1 nM
Adenosine receptor A2a [5]
  Ki: 6400 nM
Adenosine receptor A2b
  Ki: 90 nM
Adenosine receptor A3
  Ki: > 10000 nM

## CCCn1c(=O)c2[nH]c(C34CCC(O)(CC3)CC4)nc2n(CCC)c1=O
[9]
  solubility: 0.1 mg/mL (≈ 277 µM)
Adenosine receptor A1 [3]
  Ki: 0.6 nM
Adenosine receptor A1 [4]
  Ki: 2 nM
Adenosine receptor A2a [5]
  Ki: 550 nM
Adenosine receptor A2b
  Ki: 430 nM
Adenosine receptor A3
  Ki: > 1000 nM

## CCCN1C(=O)N2C[C@@H](C(C)C)N=C2c2[nH]c(C34CCC(CCC(=O)O)(CC3)CC4)nc21.Cl
Rattus norvegicus [10]
  ED50: 0.01 mg/kg
[11]
  bioavailability: 77%
Rattus norvegicus [16]
  AUC: 2600 ng·h/mL
Rattus norvegicus [14]
  Vdss: 0.9 L/kg
[15]
  half-life: 3.1 h

## CCC[C@@H]1CN2C(=O)N(CCC)c3[nH]c(C45CCC(O)(CC4)CC5)nc3C2=N1
[6]
  Activity: 90%

## CCCN1C(=O)N2C[C@@H](C(C)C)N=C2c2[nH]c(C34CCC(O)(CC3)CC4)nc21.Cl
Rattus norvegicus [10]
  ED50: 0.01 mg/kg
[11]
  bioavailability: 54%
[12]
  CL/F: 21 mL/min/kg
[13]
  AUC(0-t): 810 ng·h/mL
Rattus norvegicus [14]
  Vdss: 1.7 L/kg
[15]
  half-life: 2.9 h

## CCCN1C(=O)N2C[C@H](CC)N=C2c2[nH]c(C34CCC(O)(CC3)CC4)nc21
[6]
  Activity: 70%
Adenosine receptor A1 [3]
  Ki: > 100 nM

## CCCN1C(=O)N2C(=NC[C@H]2C)c2[nH]c(C34CCC(O)(CC3)CC4)nc21
Adenosine receptor A1 [3]
  Ki: 51 nM

## CCCN1C(=O)N2C[C@@H](C(C)C)N=C2c2[nH]c(C34CCC(O)(CC3)CC4)nc21 [listing 1 of 2 here]
Adenosine receptor A1 [1]
  Kb: 0.126 nM
Adenosine receptor A2a [2]
  Ki: 1100 nM
Adenosine receptor A1 [3]
  Ki: 4 nM
Adenosine receptor A1 [4]
  Ki: 35 nM
Adenosine receptor A2a [5]
  Ki: 1600 nM
Adenosine receptor A2b
  Ki: 2000 nM
Adenosine receptor A3
  Ki: > 10000 nM

## CCCN1C(=O)N2C[C@@H](C(C)C)N=C2c2[nH]c(C34CCC(CCC(=O)O)(CC3)CC4)nc21 [listing 2 of 2 here]
Adenosine receptor A1 [4]
  Ki: 45 nM
Adenosine receptor A2a [5]
  Ki: 18000 nM
Adenosine receptor A2b
  Ki: 3100 nM
Adenosine receptor A3
  Ki: > 10000 nM

## CCCN1C(=O)N2C[C@@H](CC(C)C)N=C2c2[nH]c(C34CCC(O)(CC3)CC4)nc21
[6]
  Activity: 97%
Adenosine receptor A1 [3]
  Ki: 170 nM

## CCCN1C(=O)N2C(=NC[C@@H]2C)c2[nH]c(C34CCC(O)(CC3)CC4)nc21
Adenosine receptor A1 [3]
  Ki: 69 nM

## CCCN1C(=O)N2C[C@H](CC)N=C2c2[nH]c(C34CCC(C(=O)O)(CC3)CC4)nc21
[6]
  Activity: 80%
Adenosine receptor A1 [3]
  Ki: > 250 nM

## CCCN1C(=O)N2C[C@@H](C(C)C)N=C2c2[nH]c(C34CCC(O)(CC3)CC4)nc21 [listing 2 of 2 here]
[7]
  Ratio Ki: 46
[8]
  Ratio Ki: 57

## CCCN1C(=O)N2C[C@@H](CC)N=C2c2[nH]c(C34CCC(O)(CC3)CC4)nc21 [listing 2 of 2 here]
[7]
  Ratio Ki: 200
[8]
  Ratio Ki: 26

## CCCN1C(=O)N2C[C@@H](CC)N=C2c2[nH]c(C34CCC(CCC(=O)O)(CC3)CC4)nc21
[6]
  Activity: 83%
Adenosine receptor A1 [4]
  Ki: 35 nM
Adenosine receptor A2a [5]
  Ki: > 10000 nM
Adenosine receptor A2b
  Ki: 1900 nM
Adenosine receptor A3
  Ki: > 10000 nM
[7]
  Ratio Ki: > 280
[8]
  Ratio Ki: 54

## CCCN1C(=O)N2C[C@@H](c3ccccc3)N=C2c2[nH]c(C34CCC(O)(CC3)CC4)nc21
[6]
  Activity: 79%

## CCCN1C(=O)N2CCN=C2c2[nH]c(C34CCC(O)(CC3)CC4)nc21
[6]
  Activity: 77%
Adenosine receptor A1 [3]
  Ki: > 100 nM

## CCCn1c(=O)c2nc(C34CCC(CCC(=O)O)(CC3)CC4)[nH]c2n(CCC)c1=O.Cl
Rattus norvegicus [10]
  ED50: 0.01 mg/kg
[11]
  bioavailability: 99%
[12]
  CL/F: 1.6 mL/min/kg
[13]
  AUC(0-t): 10000 ng·h/mL
Rattus norvegicus [14]
  Vdss: 0.3 L/kg
[15]
  half-life: 3.1 h
